Source: ChEMBL document CHEMBL1121996, “A new stable prostacyclin mimic, 7-oxoprostaglandin I2” (J Med Chem, 1982)

Columns and labels:
[1] = target: Adenylate cyclase type 1 (Homo sapiens) (UniProt Q08828); assay: Activation of human platelet adenylate cyclase at the concentration of 1 uMol; assay type: functional
In short: (§1)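 Adenylate cyclase in membranes prepared from human platelet-rich plasma, compound tested as Na salt. Activity is given as percent (mean ± SE) of measurable enzyme activity without drug, n = 8, with significance tested against the respective control. The method follows ref 17.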

Canis familiaris [2] = assay: Percent change in blood pressure produced by the compound on dogs by intravenous infusion rate of 50 ng/kg/min; assay type: functional, Canis lupus familiaris
In short: (§2)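 The compound was infused into a femoral vein at increasing concentrations, each dose level for 3 min. Mean peripheral blood pressure was taken in the femoral artery and heart rate by cardiotachometer. Total and coronary vascular resistance were calculated as blood pressure divided by the corresponding flow. Values are maximum changes as percent of resting values.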

Canis familiaris [3] = assay: Percent change in cardiac out put produced by the compound on dogs by intravenous infusion rate of 50 ng/kg/min; assay type: functional, Canis lupus familiaris, Heart; in short: as §2
Canis familiaris [4] = assay: Percent change in coronary resistance produced by the compound on dogs by intravenous infusion rate of 50 ng/kg/min; assay type: functional, Canis lupus familiaris; in short: as §2
Canis familiaris [5] = assay: Percent change in total peripheral resistance produced by the compound on dogs by intravenous infusion rate of 50 ng/kg/min; assay type: functional, Canis lupus familiaris; in short: as §2
Bos taurus = organism: Bos taurus; assay: Effective concentration of compound for relaxation of bovine coronary artery; assay type: functional
[6] = target: Adenylate cyclase type 1 (Homo sapiens) (UniProt Q08828); assay: Activation of human platelet adenylate cyclase at the concentration of 10 uMol; assay type: functional; in short: as §1
Canis familiaris [7] = assay: Percent change in heart rate produced by the compound on dogs by intravenous infusion rate of 50 ng/kg/min; assay type: functional, Canis lupus familiaris; in short: as §2
Homo sapiens = organism: Homo sapiens; assay: Inhibitory concentration of compound in human platelet rich plasma against 2 umol of ADP-induced aggregation; assay type: functional
Canis familiaris [8] = assay: Percent change in coronary resistance produced by the compound on dogs by intravenous infusion rate of 500 ng/kg/min; assay type: functional, Canis lupus familiaris; in short: as §2
Canis familiaris [9] = assay: Percent change in coronary resistance produced by the compound on dogs by intravenous infusion rate of 5000 ng/kg/min; assay type: functional, Canis lupus familiaris; in short: as §2
Canis familiaris [10] = assay: Percent change in blood pressure produced by the compound on dogs by intravenous infusion rate of 1000 ng/kg/min; assay type: functional, Canis lupus familiaris; in short: as §2
Canis familiaris [11] = assay: Percent change in total peripheral resistance produced by the compound on dogs by intravenous infusion rate of 1000 ng/kg/min; assay type: functional, Canis lupus familiaris; in short: as §2
Canis familiaris [12] = assay: Percent change in total peripheral resistance produced by the compound on dogs by intravenous infusion rate of 500 ng/kg/min; assay type: functional, Canis lupus familiaris; in short: as §2
Canis familiaris [13] = assay: Percent change in cardiac out put produced by the compound on dogs by intravenous infusion rate of 500 ng/kg/min; assay type: functional, Canis lupus familiaris, Heart; in short: as §2
Canis familiaris [14] = assay: Percent change in cardiac out put produced by the compound on dogs by intravenous infusion rate of 1000 ng/kg/min; assay type: functional, Canis lupus familiaris, Heart; in short: as §2
Canis familiaris [15] = assay: Percent change in heart rate produced by the compound on dogs by intravenous infusion rate of 1000 ng/kg/min; assay type: functional, Canis lupus familiaris; in short: as §2
Canis familiaris [16] = assay: Percent change in blood pressure produced by the compound on dogs by intravenous infusion rate of 500 ng/kg/min; assay type: functional, Canis lupus familiaris; in short: as §2
Canis familiaris [17] = assay: Percent change in heart rate produced by the compound on dogs by intravenous infusion rate of 500 ng/kg/min; assay type: functional, Canis lupus familiaris; in short: as §2
Canis familiaris [18] = assay: Percent change in heart rate produced by the compound on dogs by intravenous infusion rate of 5000 ng/kg/min; assay type: functional, Canis lupus familiaris; in short: as §2
Canis familiaris [19] = assay: Percent change in total peripheral resistance produced by the compound on dogs by intravenous infusion rate of 5000 ng/kg/min; assay type: functional, Canis lupus familiaris; in short: as §2
Canis familiaris [20] = assay: Percent change in coronary resistance produced by the compound on dogs by intravenous infusion rate of 1000 ng/kg/min; assay type: functional, Canis lupus familiaris; in short: as §2
Canis familiaris [21] = assay: Percent change in cardiac out put produced by the compound on dogs by intravenous infusion rate of 5000 ng/kg/min; assay type: functional, Canis lupus familiaris, Heart; in short: as §2
Canis familiaris [22] = assay: Percent change in blood pressure produced by the compound on dogs by intravenous infusion rate of 5000 ng/kg/min; assay type: functional, Canis lupus familiaris; in short: as §2

Adenylate cyclase type 1 (Homo sapiens), sequence (Q08828 whole entry, looked up, the tested form may be a part): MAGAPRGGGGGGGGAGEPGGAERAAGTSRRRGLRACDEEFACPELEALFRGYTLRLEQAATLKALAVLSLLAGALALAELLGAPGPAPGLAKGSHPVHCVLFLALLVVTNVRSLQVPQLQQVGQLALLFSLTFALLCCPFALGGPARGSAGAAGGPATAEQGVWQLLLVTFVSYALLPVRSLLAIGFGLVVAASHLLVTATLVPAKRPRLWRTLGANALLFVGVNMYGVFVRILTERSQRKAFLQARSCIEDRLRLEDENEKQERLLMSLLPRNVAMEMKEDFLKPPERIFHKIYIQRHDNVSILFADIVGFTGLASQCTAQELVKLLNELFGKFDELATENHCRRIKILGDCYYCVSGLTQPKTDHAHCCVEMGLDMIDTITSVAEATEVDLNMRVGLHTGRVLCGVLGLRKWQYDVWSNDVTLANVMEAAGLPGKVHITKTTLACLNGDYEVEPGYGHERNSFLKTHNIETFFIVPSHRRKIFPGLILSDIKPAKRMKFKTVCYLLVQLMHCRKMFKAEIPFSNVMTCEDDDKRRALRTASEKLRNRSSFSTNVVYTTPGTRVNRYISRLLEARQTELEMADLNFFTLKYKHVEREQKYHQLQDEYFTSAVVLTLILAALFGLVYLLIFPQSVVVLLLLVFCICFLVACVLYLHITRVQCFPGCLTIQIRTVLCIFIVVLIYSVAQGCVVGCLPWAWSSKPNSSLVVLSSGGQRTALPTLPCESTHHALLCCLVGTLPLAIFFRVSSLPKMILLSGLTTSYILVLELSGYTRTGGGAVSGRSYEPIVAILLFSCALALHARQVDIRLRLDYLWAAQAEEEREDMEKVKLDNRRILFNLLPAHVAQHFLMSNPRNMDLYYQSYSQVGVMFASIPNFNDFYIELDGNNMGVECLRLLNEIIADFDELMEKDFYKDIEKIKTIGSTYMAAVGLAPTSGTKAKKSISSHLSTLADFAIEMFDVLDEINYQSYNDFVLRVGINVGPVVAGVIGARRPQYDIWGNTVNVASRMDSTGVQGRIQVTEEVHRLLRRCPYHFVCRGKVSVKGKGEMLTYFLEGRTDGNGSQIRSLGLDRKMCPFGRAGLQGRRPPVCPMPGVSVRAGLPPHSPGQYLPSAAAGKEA

CCCCC[C@H](O)/C=C/[C@@H]1[C@H]2C/C(=C/CCCC(=O)[O-])O[C@H]2C[C@H]1O.[Na+] [EPOPROSTENOL SODIUM]
Activity [1]: 374% | Hemodynamic change (Canis familiaris [2]): -13.6% | Hemodynamic change (Canis familiaris [3]): -5.6% | Hemodynamic change (Canis familiaris [4]): -2.8% | Hemodynamic change (Canis familiaris [5]): -11.5% | EC50 (Bos taurus): 43 nM | Activity [6]: 1740% | Hemodynamic change (Canis familiaris [7]): 3.6% | IC50 (Homo sapiens): 1 ng/mL

CCCCC[C@H](O)/C=C/[C@H]1[C@H](O)CC2O/C(=C\CCCC(=O)[O-])C(=O)[C@@H]21.[Na+] (stereo partly drawn)
Activity [1]: 239% | Hemodynamic change (Canis familiaris [8]): -2.2% | Hemodynamic change (Canis familiaris [9]): -28.8% | Hemodynamic change (Canis familiaris [10]): -13.3% | Hemodynamic change (Canis familiaris [11]): -13.3% | Hemodynamic change (Canis familiaris [12]): -8.3% | Hemodynamic change (Canis familiaris [13]): -1.6% | Hemodynamic change (Canis familiaris [14]): -3.9% | Hemodynamic change (Canis familiaris [15]): -2% | Hemodynamic change (Canis familiaris [16]): -8.1% | Hemodynamic change (Canis familiaris [17]): 0% | Hemodynamic change (Canis familiaris [18]): -13.8% | EC50 (Bos taurus): 402 nM | Activity [6]: 825% | Hemodynamic change (Canis familiaris [19]): -40.7% | Hemodynamic change (Canis familiaris [20]): -6.1% | Hemodynamic change (Canis familiaris [21]): -22.3% | Hemodynamic change (Canis familiaris [22]): -49%

CCCCC[C@H](O)/C=C/[C@@H]1[C@H]2C(=O)/C(=C/CCCC(=O)[O-])O[C@H]2C[C@H]1O.[Na+]
IC50 (Homo sapiens): 15 ng/mL
